Our source for the Activity values is ChEMBL document CHEMBL1142153, “Pharmacokinetics and disposition of CS-023 (RO4908463), a novel parenteral carbapenem, in animals” (Antimicrob Agents Chemother, 2007).

Series [1] relates to Rattus norvegicus. Description: Urinary excretion in rat assessed as radioactivity at 10 mg/kg, iv after 24 h. The note with it: in vivo. The series is classed as ADME, organism-based, Urine. More on the design: dose 10 mg/kg, route intravenous. In a few lines:
(§1)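 Rats were dosed i.v. via the tail vein with [14C]CS-023 at 10 mg/kg (4.58 MBq/kg) in saline, then kept in individual metabolic cages for separate urine and feces collection over 7 days. Samples up to 24 h were collected at around 4°C into 0.5 M MOPS pH 6.0, and feces were homogenized. Radioactivity was measured by liquid scintillation counting. Parent drug and metabolite were apportioned by silica TLC (3% NaCl:acetonitrile 2:1) with imaging-plate analysis. n=4.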

The test system of series [2] is Rattus norvegicus. In words: Fecal excretion in rat assessed as radioactivity at 10 mg/kg, iv after 24 h. The series is classed as ADME, organism-based. More on the design: dose 10 mg/kg, route intravenous. The conditions noted are these: in vivo. In a few lines: as §1

Regarding `C[C@@H]1[C@H]([C@H](C(=O)O)[C@@H](C)O)N=C(C(=O)O)[C@H]1S[C@H]1C[C@@H](C(=O)N2CC[C@H](NC(=O)CNC(=N)N)C2)N(C)C1`, the Activity came to 31.4% in series [1] and 1.3% in series [2].
